Values joined by “and” are separate entries in the source; they are usually repeats but may differ in a detail not shown here. Equal entries are not always repeated.
Test system: HEK-293T
Assay: Multiplex assay against HEK293T
Assay type: toxicity, cell-based
Conditions: human
Procedure, shortened: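 Phenotypes for tubulin, mitochondrial mass and membrane permeability are expressed as per cents of healthy-nucleus cells. Cells were stained live at seeding with Hoechst33342, BioTracker Green Microtubule Cytoskeleton Dye, MitoTracker Red and Annexin V Alexa Fluor 680, then imaged after compound addition on a CQ1 microscope at 37°C and 5% CO2. Machine-learning gating in CellPathfinder separated Hoechst high-intensity objects from normal cells, divided normal cells by nuclear state (healthy, pyknosed, fragmented) and divided pyknosed cells into mitotic or apoptotic.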

[1] = 12 h, 1 µM, compound concentration 1 uM
[2] = 12 h, 10 µM, compound concentration 10 uM
[3] = 24 h, 1 µM, compound concentration 1 uM
[4] = 24 h, 10 µM, compound concentration 10 uM
[5] = 48 h, 1 µM, compound concentration 1 uM
[6] = 48 h, 10 µM, compound concentration 10 uM

FC(F)(F)c1ccccc1-c1cc(C(F)(F)F)c2[nH]c(C3=NOC4(CCCCC4)C3)nc2c1
Population Apoptotic (%) [1]: 5.48% and 14.05%
Population Fragmented Nuclei (%) [1]: 1.23% and 6.04%
Population Hoechst High Intensity Objects (%) [1]: 0%
Population Membrane Permeable-Phenotype (%) [1]: 0%
Population Mitochondria Different-Phenotype (%) [1]: 43.68% and 36.84%
Population Mitotic Cells (%) [1]: 94.52% and 85.95%
Population Normal (%) [1]: 100%
Population Pyknosed Nuclei (%) [1]: 45.06% and 81.21%
Total Cell Count [1]: 324 and 149
Population Apoptotic (%) [2]: 11.51% and 25.77%
Population Fragmented Nuclei (%) [2]: 0.39% and 4.42%
Population Hoechst High Intensity Objects (%) [2]: 0.78% and 0%
Population Membrane Permeable-Phenotype (%) [2]: 0%
Population Mitochondria Different-Phenotype (%) [2]: 32.17% and 18.18%
Population Mitotic Cells (%) [2]: 88.49% and 74.23%
Population Normal (%) [2]: 99.22% and 100%
Population Pyknosed Nuclei (%) [2]: 54.51% and 85.84%
Population Tubulin-Different-Phenotype (%) [2]: 40.87% and 45.45%
Total Cell Count [2]: 257 and 113
Population Apoptotic (%) [3]: 10.89% and 15.53%
Population Fragmented Nuclei (%) [3]: 1.48% and 2.1%
Population Hoechst High Intensity Objects (%) [3]: 0%
Population Membrane Permeable-Phenotype (%) [3]: 0.93% and 5.41%
Population Mitochondria Different-Phenotype (%) [3]: 18.75% and 24.32%
Population Mitotic Cells (%) [3]: 89.11% and 84.47%
Population Normal (%) [3]: 100%
Population Tubulin-Different-Phenotype (%) [3]: 18.29% and 21.62%
Population Apoptotic (%) [4]: 37.98% and 40%
Population Fragmented Nuclei (%) [4]: 1.06% and 5.51%
Population Hoechst High Intensity Objects (%) [4]: 0.7% and 0%
Population Membrane Permeable-Phenotype (%) [4]: 0.66% and 0%
Population Mitochondria Different-Phenotype (%) [4]: 57.89% and 50%
Population Mitotic Cells (%) [4]: 62.02% and 60%
Population Normal (%) [4]: 99.3% and 100%
Population Pyknosed Nuclei (%) [4]: 45.42% and 86.61%
Population Tubulin-Different-Phenotype (%) [4]: 72.37% and 30%
Total Cell Count [4]: 286 and 127
Population Fragmented Nuclei (%) [5]: 2% and 1.31%
Population Healthy Nuclei (%) [5]: 85.85% and 52.94%
Population Hoechst High Intensity Objects (%) [5]: 0%
Population Membrane Permeable-Phenotype (%) [5]: 4.66% and 2.47%
Population Mitochondria Different-Phenotype (%) [5]: 18.43% and 25.93%
Population Mitotic Cells (%) [5]: 94.52% and 78.57%
Population Normal (%) [5]: 100%
Population Apoptotic (%) [6]: 29.75% and 35.21%
Population Fragmented Nuclei (%) [6]: 1.37% and 5.17%
Population Healthy Nuclei (%) [6]: 74.95% and 33.62%
Population Hoechst High Intensity Objects (%) [6]: 0%
Population Membrane Permeable-Phenotype (%) [6]: 3.92% and 2.56%
Population Mitochondria Different-Phenotype (%) [6]: 79.11% and 61.54%
Population Mitotic Cells (%) [6]: 70.25% and 64.79%
Population Normal (%) [6]: 100%
Population Pyknosed Nuclei (%) [6]: 23.68% and 61.21%

CCOc1ccccc1C(=O)NCC1(N2CCN(CC)CC2)CCCCC1
Population Apoptotic (%) [1]: 17.61% and 11.57%
Population Fragmented Nuclei (%) [1]: 1.59% and 5.52%
Population Hoechst High Intensity Objects (%) [1]: 0%
Population Membrane Permeable-Phenotype (%) [1]: 0.66% and 6.25%
Population Mitotic Cells (%) [1]: 82.39% and 88.43%
Population Normal (%) [1]: 100%
Population Pyknosed Nuclei (%) [1]: 50.48% and 83.45%
Population Tubulin-Different-Phenotype (%) [1]: 10.6% and 18.75%
Total Cell Count [1]: 315 and 145
Population Apoptotic (%) [2]: 15.84% and 21.31%
Population Fragmented Nuclei (%) [2]: 1.84% and 5.41%
Population Healthy Nuclei (%) [2]: 36.2% and 12.16%
Population Hoechst High Intensity Objects (%) [2]: 0% and 0.67%
Population Membrane Permeable-Phenotype (%) [2]: 0.85% and 0%
Population Mitochondria Different-Phenotype (%) [2]: 25.42% and 50%
Population Mitotic Cells (%) [2]: 84.16% and 78.69%
Population Normal (%) [2]: 100% and 99.33%
Population Pyknosed Nuclei (%) [2]: 61.96% and 82.43%
Population Tubulin-Different-Phenotype (%) [2]: 38.14% and 77.78%
Total Cell Count [2]: 326 and 149
Population Apoptotic (%) [3]: 13.73% and 14.84%
Population Fragmented Nuclei (%) [3]: 1% and 7.69%
Population Hoechst High Intensity Objects (%) [3]: 0.2% and 0.59%
Population Membrane Permeable-Phenotype (%) [3]: 2.05% and 0%
Population Mitochondria Different-Phenotype (%) [3]: 24.34% and 10.71%
Population Mitotic Cells (%) [3]: 86.27% and 85.16%
Population Normal (%) [3]: 99.8% and 99.41%
Population Pyknosed Nuclei (%) [3]: 30.66% and 75.74%
Population Tubulin-Different-Phenotype (%) [3]: 21.41% and 10.71%
Total Cell Count [3]: 500 and 170
Population Apoptotic (%) [4]: 40.41% and 45.37%
Population Fragmented Nuclei (%) [4]: 1.63% and 6.29%
Population Hoechst High Intensity Objects (%) [4]: 0%
Population Membrane Permeable-Phenotype (%) [4]: 1.45% and 0%
Population Mitochondria Different-Phenotype (%) [4]: 39.49% and 42.31%
Population Mitotic Cells (%) [4]: 59.59% and 54.63%
Population Normal (%) [4]: 100%
Population Pyknosed Nuclei (%) [4]: 34.03% and 75.52%
Population Tubulin-Different-Phenotype (%) [4]: 64.13% and 73.08%
Total Cell Count [4]: 429 and 143
Population Fragmented Nuclei (%) [5]: 1.56% and 2.66%
Population Healthy Nuclei (%) [5]: 84.02% and 40.96%
Population Hoechst High Intensity Objects (%) [5]: 0%
Population Membrane Permeable-Phenotype (%) [5]: 5.34% and 1.3%
Population Mitochondria Different-Phenotype (%) [5]: 24.83% and 45.45%
Population Mitotic Cells (%) [5]: 94.59% and 81.13%
Population Normal (%) [5]: 100%
Population Apoptotic (%) [6]: 21.8% and 42.22%
Population Fragmented Nuclei (%) [6]: 2.46% and 4.08%
Population Healthy Nuclei (%) [6]: 79.37% and 50%
Population Hoechst High Intensity Objects (%) [6]: 0.14% and 1.01%
Population Membrane Permeable-Phenotype (%) [6]: 3.96% and 3.06%
Population Mitochondria Different-Phenotype (%) [6]: 67.81% and 74.49%
Population Mitotic Cells (%) [6]: 78.2% and 57.78%
Population Normal (%) [6]: 99.86% and 98.99%
Population Pyknosed Nuclei (%) [6]: 18.17% and 45.92%

Cl.c1ccc2c(c1)CCC[C@H]2Nc1nc2ccccc2[nH]1
Population Apoptotic (%) [1]: 12.41% and 9.85%
Population Fragmented Nuclei (%) [1]: 1.91% and 2.52%
Population Hoechst High Intensity Objects (%) [1]: 0.95% and 0.62%
Population Membrane Permeable-Phenotype (%) [1]: 0.58% and 0%
Population Mitotic Cells (%) [1]: 87.59% and 90.15%
Population Normal (%) [1]: 99.05% and 99.38%
Population Pyknosed Nuclei (%) [1]: 43.63% and 83.02%
Total Cell Count [1]: 317 and 160
Population Apoptotic (%) [2]: 7.19% and 13.79%
Population Fragmented Nuclei (%) [2]: 2.56% and 5.8%
Population Hoechst High Intensity Objects (%) [2]: 0.57% and 0%
Population Membrane Permeable-Phenotype (%) [2]: 0%
Population Mitotic Cells (%) [2]: 92.81% and 86.21%
Population Normal (%) [2]: 99.43% and 100%
Population Pyknosed Nuclei (%) [2]: 47.58% and 84.06%
Total Cell Count [2]: 353 and 138
Population Apoptotic (%) [3]: 15.19% and 12.5%
Population Fragmented Nuclei (%) [3]: 2.28% and 0.59%
Population Healthy Nuclei (%) [3]: 64.94% and 28.82%
Population Hoechst High Intensity Objects (%) [3]: 0%
Population Membrane Permeable-Phenotype (%) [3]: 1.6% and 2.04%
Population Mitotic Cells (%) [3]: 84.81% and 87.5%
Population Normal (%) [3]: 100%
Population Pyknosed Nuclei (%) [3]: 32.78% and 70.59%
Population Tubulin-Different-Phenotype (%) [3]: 15.97% and 10.2%
Total Cell Count [3]: 482 and 170
Population Apoptotic (%) [4]: 10.9% and 23.53%
Population Fragmented Nuclei (%) [4]: 2.57% and 5.7%
Population Hoechst High Intensity Objects (%) [4]: 0%
Population Membrane Permeable-Phenotype (%) [4]: 2.68% and 0%
Population Mitochondria Different-Phenotype (%) [4]: 18.75% and 10%
Population Mitotic Cells (%) [4]: 89.1% and 76.47%
Population Normal (%) [4]: 100%
Population Pyknosed Nuclei (%) [4]: 30.89% and 75.32%
Population Tubulin-Different-Phenotype (%) [4]: 23.81% and 10%
Population Apoptotic (%) [5]: 8.15% and 21.05%
Population Fragmented Nuclei (%) [5]: 2.18% and 2.63%
Population Healthy Nuclei (%) [5]: 84.41% and 64.04%
Population Hoechst High Intensity Objects (%) [5]: 0% and 0.44%
Population Membrane Permeable-Phenotype (%) [5]: 3.88% and 2.74%
Population Mitochondria Different-Phenotype (%) [5]: 18.59% and 17.81%
Population Mitotic Cells (%) [5]: 91.85% and 78.95%
Population Normal (%) [5]: 100% and 99.56%
Population Pyknosed Nuclei (%) [5]: 13.41% and 33.33%
Population Fragmented Nuclei (%) [6]: 2.01% and 3.85%
Population Healthy Nuclei (%) [6]: 79.3% and 55.49%
Population Hoechst High Intensity Objects (%) [6]: 0.32% and 0%
Population Membrane Permeable-Phenotype (%) [6]: 5.99% and 1.98%
Population Mitochondria Different-Phenotype (%) [6]: 26.23% and 33.66%
Population Mitotic Cells (%) [6]: 94.35% and 78.38%
Population Normal (%) [6]: 99.68% and 100%
Population Pyknosed Nuclei (%) [6]: 18.69% and 40.66%

— ChEMBL document CHEMBL5724801, “EUbOPEN Chemogenomics Library - Multiplex” (2024)
